Results published in ChEMBL document CHEMBL1137684, “Examination of growth inhibitory properties of synthetic chalcones for which antibacterial activity was predicted” (2009).
In brackets after ≈: the same amount, converted by molar mass. Activity calls are given as the source filed them. How the calls were made is not given here.

Experiments:
Staphylococcus aureus [1] = experiment: Antibacterial activity against Staphylococcus aureus Rosenbach 209 after 48 hrs by agar well diffusion method; type: functional
Outline: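 Agar-well diffusion on meat-peptone agar. Read-out was the diameter of the inhibition zone, with ≥15 mm taken as active. Pure solvent served as the control.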

Escherichia coli = experiment: Antibacterial activity against Escherichia coli WF+; type: functional, organism-based
Staphylococcus aureus [2] = experiment: Antibacterial activity against Staphylococcus aureus Rosenbach 209 after 24 hrs by serial dilution method; type: functional; conditions: Rosenbach 209, 24 h
Outline: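 Serial dilution of each chalcone in meat-peptone broth in tubes. Each tube was inoculated with bacterial suspension at 10⁵ cells/ml and incubated at 37 °C for 24 h. MIC was the lowest dilution with no visible growth compared with inoculated drug-free broth.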

SMILES	diameter of the inhibition zone (DIZ) (Staphylococcus aureus [1]) [mm]	Activity (Escherichia coli)	MIC (Staphylococcus aureus [2]) [µg/mL]
N#Cc1ccc(/C=C/C(=O)c2ccc(Cl)cc2)cc1	21	inactive	250 (≈ 934 µM)
N#Cc1ccc(/C=C/C(=O)c2ccccc2)cc1	16	inactive	500 (≈ 2140 µM)
COc1cc(/C=C/C(=O)/C=C/c2cc(OC)c(OC)c(OC)c2)cc(OC)c1OC	0	inactive	250 (≈ 603 µM)
O=C(/C=C/c1ccccc1)c1ccc(Cl)cc1	0	inactive	500 (≈ 2060 µM)
O=C(/C=C/c1ccc(O)c(O)c1)c1ccc(Cl)cc1	19	inactive	125 (≈ 455 µM)
COc1cc(/C=C/C(=O)c2ccc(Cl)cc2)ccc1O	21	inactive	250 (≈ 866 µM)
O=C(/C=C/c1cc([N+](=O)[O-])ccc1O)c1ccc(Cl)cc1	0	inactive	500 (≈ 1650 µM)
O=C(/C=C/c1ccc(Cl)cc1)c1ccc(Cl)cc1 [4',4-DICHLOROCHALCONE]	0	inactive	500 (≈ 1800 µM)
COc1cc(C(=O)/C=C/c2ccc(O)cc2)cc(OC)c1OC	0	inactive	500 (≈ 1590 µM)
O=C(/C=C/c1ccccc1)c1ccccc1 [CHALCONE]	29	inactive	125 (≈ 600 µM)
O=C(/C=C/C=C/c1ccccc1)/C=C/C=C/c1ccccc1	0	inactive	500 (≈ 1750 µM)
COc1cc(C(=O)/C=C/c2ccc(C)cc2)cc(OC)c1OC	0	inactive	500 (≈ 1600 µM)
COc1cc(C(=O)/C=C/c2cccc(O)c2)cc(OC)c1OC	0	inactive	500 (≈ 1590 µM)
O=C(/C=C/c1ccc([N+](=O)[O-])cc1)c1ccccc1	17	inactive	250 (≈ 987 µM)
COc1cc(C(=O)/C=C/c2ccc(C#N)cc2)cc(OC)c1OC	0	inactive	62.5 (≈ 193 µM)
COc1ccc(/C=C/C(=O)c2ccccc2)cc1 [4-METHOXY CHALCONE]	0	inactive	500 (≈ 2100 µM)
Cc1ccc(/C=C/C(=O)c2ccccc2)cc1	0	inactive	500 (≈ 2250 µM)
COc1ccc(/C=C/C(=O)c2cc(OC)c(OC)c(OC)c2)cc1	0	inactive	500 (≈ 1520 µM)
O=C(/C=C/c1ccc(O)cc1)c1ccc(Cl)cc1	31	inactive	125 (≈ 483 µM)
O=C(/C=C/c1ccc(O)c(O)c1)c1ccccc1	21	inactive	125 (≈ 520 µM)
CC(=O)Nc1ccc(/C=C/C(=O)c2ccccc2)cc1	0	inactive	500 (≈ 1880 µM)
O=C(/C=C/c1cccc(O)c1)c1ccc(Cl)cc1	25	inactive	125 (≈ 483 µM)
COc1cc(C(=O)/C=C/c2ccc(Cl)cc2)cc(OC)c1OC	0	inactive	62.5 (≈ 188 µM)
COc1ccc(/C=C/C(=O)c2ccc(Cl)cc2)cc1	0	inactive	500 (≈ 1830 µM)
COc1ccc(/C=C/C(=O)c2ccccc2)cc1O	0	inactive	250 (≈ 983 µM)

SMILES	diameter of the inhibition zone (DIZ) (Staphylococcus aureus [1]) [mm]	Activity (Escherichia coli)	MIC (Staphylococcus aureus [2]) [µg/mL]
O=C(/C=C/c1ccc([N+](=O)[O-])cc1)c1ccc(Cl)cc1	17	inactive	250 (≈ 869 µM)
CN(C)c1ccc(/C=C/C(=O)c2ccc(Cl)cc2)cc1	0	inactive	500 (≈ 1750 µM)
O=C(/C=C/c1ccc(Cl)cc1)c1ccccc1 [4-CHLORO CHALCONE]	0	inactive	500 (≈ 2060 µM)
CC(=O)Nc1ccc(/C=C/C(=O)c2ccc(Cl)cc2)cc1	0	inactive	500 (≈ 1670 µM)
COc1cc(C(=O)/C=C/c2ccc(N(C)C)cc2)cc(OC)c1OC	0	inactive	500 (≈ 1460 µM)
O=C(/C=C/c1ccc(Cl)cc1)/C=C/c1ccc(Cl)cc1	0	inactive	250 (≈ 825 µM)
COc1cc(C(=O)/C=C/c2ccc([N+](=O)[O-])cc2)cc(OC)c1OC	0	inactive	62.5 (≈ 182 µM)
COc1ccc(/C=C/C(=O)c2cc(OC)c(OC)c(OC)c2)cc1O	0	inactive	500 (≈ 1450 µM)
O=C(/C=C/C=C/c1ccccc1)c1ccc(Cl)cc1	0	inactive	500 (≈ 1860 µM)
COc1cc(/C=C/C(=O)c2ccccc2)ccc1O	0	inactive	500 (≈ 1970 µM)
O=C(/C=C/c1ccccc1O)c1ccccc1	22	inactive	62.5 (≈ 279 µM)
CN(C)c1ccc(/C=C/C(=O)c2ccccc2)cc1	0	inactive	500 (≈ 1990 µM)
O=C(/C=C/c1ccccc1O)c1ccc(Cl)cc1	20	inactive	125 (≈ 483 µM)
O=C(/C=C/c1ccc(O)cc1)c1ccccc1 [4-HYDROXYCHALCONE]	19	inactive	125 (≈ 557 µM)
COc1cccc(/C=C/C(=O)c2ccc(Cl)cc2)c1O	0	inactive	250 (≈ 866 µM)
COc1cc(C(=O)/C=C/c2ccc(NC(C)=O)cc2)cc(OC)c1OC	0	inactive	500 (≈ 1410 µM)
COc1cc(/C=C/C(=O)c2ccc(Cl)cc2)cc(OC)c1O	19	inactive	500 (≈ 1570 µM)
COc1cccc(/C=C/C(=O)c2ccccc2)c1O	19	inactive	125 (≈ 492 µM)
COc1ccc(/C=C/C(=O)c2ccc(Cl)cc2)cc1O	0	inactive	62.5 (≈ 216 µM)
O=C(/C=C/c1cccc(O)c1)c1ccccc1 [3-HYDROXY CHALCONE]	20	inactive	250 (≈ 1110 µM)
COc1cc(C(=O)/C=C/c2ccccc2)cc(OC)c1OC	0	inactive	250 (≈ 838 µM)
O=C(/C=C/C=C/c1ccccc1)c1ccccc1	0	inactive	500 (≈ 2130 µM)
COc1cc(C(=O)/C=C/c2ccccc2O)cc(OC)c1OC	0	inactive	500 (≈ 1590 µM)
COc1cc(/C=C/C(=O)c2cc(OC)c(OC)c(OC)c2)ccc1O	0	inactive	500 (≈ 1450 µM)
Cc1ccc(/C=C/C(=O)c2ccc(Cl)cc2)cc1	0	inactive	500 (≈ 1950 µM)
